ChEMBL document CHEMBL1287780, “Discovery of 1H-benzo[d][1,2,3]triazol-1-yl 3,4,5-trimethoxybenzoate as a potential antiproliferative agent by inhibiting histone deacetylase” (Bioorg Med Chem, 2010)

Legend:
NCI-H460 = experiment: Antiproliferative activity against human H460 cells after 72 hrs by methylene blue staining; assay type: functional, cell-based; conditions: NCI-H460, 72 h
Summary of the method: (§1)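 Log-phase cells kept in RPMI-1640 with 5% fetal bovine serum, seeded at 5000 cells/mL/well, then exposed to a range of drug concentrations for 72 h. Growth read by methylene blue dye assay. IC50, the concentration giving 50% growth inhibition relative to untreated control, derived graphically. Doxorubicin served as positive control.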

MKN-45 = experiment: Antiproliferative activity against human MKN45 cells after 72 hrs by methylene blue staining; assay type: functional, cell-based; conditions: MKN-45, 72 h; summary of the method: as §1
KB = experiment: Antiproliferative activity against human KB cells after 72 hrs by methylene blue staining; assay type: functional, cell-based; summary of the method: as §1
Histone deacetylase = experiment: Inhibition of human HDAC after 30 mins; assay type: protein assay

Structure (SMILES) | IC50 (NCI-H460) | IC50 (MKN-45) | IC50 (KB) | IC50 (Histone deacetylase)
COc1cc(C(=O)n2nnc3ccccc32)cc(OC)c1OC | 480 nM | 275 nM | 291 nM | –
O=C(c1cc(O)cc(O)c1)n1nnc2ccccc21 | 559 nM | 521 nM | 575 nM | –
O=C(c1cc(O)c(O)c(O)c1)n1nnc2ccccc21 | 332 nM | 334 nM | 392 nM | –
O=C(c1ccc(O)cc1)n1nnc2ccccc21 | 662 nM | 385 nM | 577 nM | –
COc1ccc(C(=O)n2nnc3ccccc32)cc1 | 662 nM | 500 nM | 501 nM | –
O=C(On1nnc2ccccc21)c1ccccc1 | 195 nM | 97 nM | 104 nM | –
COc1ccc2nnn(OC(=O)c3ccccc3)c2c1 | 295 nM | 206 nM | 209 nM | –
COc1cc(OC)cc(C(=O)n2nnc3ccccc32)c1 | 491 nM | 419 nM | 434 nM | –
COc1cccc2c1C(=O)c1c(O)c3c(c(O)c1C2=O)C[C@@](O)(C(=O)CO)C[C@@H]3O[C@H]1C[C@H](N)[C@H](O)[C@H](C)O1 [DOXORUBICIN] | 0.38 nM | – | 0.23 nM | –
COc1ccc2nnn(OC(=O)c3cc(O)cc(O)c3)c2c1 | 195 nM | 93 nM | 153 nM | –
COc1ccc2nnn(OC(=O)c3ccc(O)cc3)c2c1 | 216 nM | 184 nM | 149 nM | –
O=C(c1ccccc1)n1nnc2ccccc21 | 750 nM | 668 nM | 666 nM | –

The remaining molecules from weak to strong by IC50 (NCI-H460), led by results:

IC50 (NCI-H460) | IC50 (MKN-45) | IC50 (KB) | IC50 (Histone deacetylase) | Structure (SMILES)
117 nM | 36 nM | 81 nM | – | COc1ccc2nnn(OC(=O)c3cc(O)c(O)c(O)c3)c2c1
98 nM | 49 nM | 88 nM | – | O=C(On1nnc2ccccc21)c1ccc(O)cc1
95 nM | 93 nM | 97 nM | – | COc1ccc(C(=O)On2nnc3ccc(OC)cc32)cc1
80 nM | 36 nM | 35 nM | 87500 nM | COc1cc(OC)cc(C(=O)On2nnc3ccc(OC)cc32)c1
52 nM | 39 nM | 43 nM | 73100 nM | COc1ccc(C(=O)On2nnc3ccccc32)cc1
52 nM | 28 nM | 67 nM | – | O=C(On1nnc2ccccc21)c1cc(O)cc(O)c1
42 nM | 30 nM | 37 nM | 61100 nM | COc1cc(OC)cc(C(=O)On2nnc3ccccc32)c1
41 nM | 17 nM | 18 nM | > 100000 nM | O=C(On1nnc2ccccc21)c1cc(O)c(O)c(O)c1
23 nM | 8 nM | 11 nM | 58100 nM | COc1ccc2nnn(OC(=O)c3cc(OC)c(OC)c(OC)c3)c2c1
2.4 nM | 1.5 nM | 1.2 nM | 9400 nM | COc1cc(C(=O)On2nnc3ccccc32)cc(OC)c1OC
